According to ChEMBL document CHEMBL1138802, “New water-soluble sulfonylphosphoramidic acid derivatives of the COX-2 selective inhibitor cimicoxib. A novel approach to sulfonamide prodrugs” (J Med Chem, 2004):

Assays:
[1] = Half life after i.v. administration of 2 mg/kg to Dogs; type: ADME, organism-based, Canis lupus familiaris; design: dose 2 mg/kg, route intravenous; conditions: dog, in vivo, iv
In short: (§1)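 Dogs received the parent sulfonamide iv at 2 mg/kg as a suspension. Parameters (t1/2, AUC/dose in ng h/mL, Cl in mL/h/kg, Vd in mL/kg) were derived from its plasma levels and reported as mean ± deviation.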

[2] = target: T1, Prostaglandin G/H synthase 2 (Rattus norvegicus) (UniProt P35355); assay: Percentage inhibition of rat carrageenan-induced paw edema after iv administration at 3 mg/kg; type: functional, organism-based; design: dose 3 mg/kg
T1 sequence (whole entry): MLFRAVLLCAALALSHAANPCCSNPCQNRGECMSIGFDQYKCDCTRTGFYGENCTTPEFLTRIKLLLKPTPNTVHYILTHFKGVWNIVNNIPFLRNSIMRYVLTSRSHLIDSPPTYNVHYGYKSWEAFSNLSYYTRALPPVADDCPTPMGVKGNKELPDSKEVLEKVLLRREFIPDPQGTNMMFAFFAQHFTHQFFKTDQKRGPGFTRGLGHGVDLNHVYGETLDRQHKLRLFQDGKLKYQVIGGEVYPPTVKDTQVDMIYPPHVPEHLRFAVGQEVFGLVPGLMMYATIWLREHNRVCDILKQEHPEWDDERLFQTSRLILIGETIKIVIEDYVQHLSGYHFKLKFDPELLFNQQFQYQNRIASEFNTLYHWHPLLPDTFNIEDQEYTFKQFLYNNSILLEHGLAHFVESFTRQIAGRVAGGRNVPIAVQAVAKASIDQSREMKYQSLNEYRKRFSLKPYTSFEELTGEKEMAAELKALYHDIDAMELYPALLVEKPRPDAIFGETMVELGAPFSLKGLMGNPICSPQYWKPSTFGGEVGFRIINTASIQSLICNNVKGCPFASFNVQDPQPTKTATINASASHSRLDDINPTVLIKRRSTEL
In short: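 Male Sprague–Dawley rats (150–175 g) were dosed iv at 3 mg/kg in PBS (1 mL/kg) 10 min before intraplantar injection of 0.1 mL 1% λ-carrageenan into the hindpaw. Paw volume was measured by water-displacement plethysmometry before and 1, 2, 3 and 4 h after treatment. % inhibition was calculated from the AUC of treated versus control animals.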

[3] = Volume of distribution after i.v. administration of 2 mg/kg to Dogs; type: ADME, organism-based, Canis lupus familiaris; design: dose 2 mg/kg, route intravenous; conditions: dog, in vivo, iv; in short: as §1
[4] = Area under curve after i.v. administration of 2 mg/kg to Dogs; type: ADME, organism-based, Canis lupus familiaris; design: dose 2 mg/kg, route intravenous; conditions: dog, in vivo, iv; in short: as §1
[5] = Clearance after i.v. administration of 2 mg/kg to Dogs; type: ADME, organism-based, Canis lupus familiaris; design: dose 2 mg/kg, route intravenous; conditions: dog, in vivo, iv; in short: as §1
[6] = Area under curve after i.v. administration of 1 mg/kg to Dogs; type: ADME, organism-based, Canis lupus familiaris; design: dose 1 mg/kg, route intravenous; conditions: dog, in vivo, iv
In short: (§2)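 Dogs received the water-soluble phosphoramidic acid prodrug iv at 1 mg/kg as a solution. Parameters (t1/2, AUC/dose in ng h/mL, Cl in mL/h/kg, Vd in mL/kg) were derived from plasma levels of the released parent sulfonamide and reported as mean ± deviation.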

[7] = Volume of distribution after i.v. administration of 1 mg/kg to Dogs; type: ADME, organism-based, Canis lupus familiaris; design: dose 1 mg/kg, route intravenous; conditions: dog, in vivo, iv; in short: as §2
[8] = Clearance after i.v. administration of 1 mg/kg to Dogs; type: ADME, organism-based, Canis lupus familiaris; design: dose 1 mg/kg, route intravenous; conditions: dog, in vivo, iv; in short: as §2

| Compound | half-life [1] [h] | inhibition [2] [%] | Vd [3] [L/kg] | AUC/dose [4] [ng·h/mL] | clearance [5] [mL/min/kg] | AUC/dose [6] [ng·h/mL] | Vd [7] [L/kg] | clearance [8] [mL/min/kg] |
| --- | --- | --- | --- | --- | --- | --- | --- | --- |
| COc1ccc(-c2c(Cl)ncn2-c2ccc(S(N)(=O)=O)cc2)cc1F [CIMICOXIB] | 5 | 34.8 | 2.12 | 3253.4 | 4.87 | – | – | – |
| COc1ccc(-c2c(Cl)ncn2-c2ccc(S(=O)(=O)NP(=O)(O)O)cc2)cc1F | 4.9 | 34.8 | – | – | – | 3641.1 | 1.86 | 4.55 |
| CCC(=O)NS(=O)(=O)c1ccc(-c2c(-c3ccccc3)noc2C)cc1 | – | 32.6 | – | – | – | – | – | – |
